Assay: Toxicity liver stage against HepG2, at 10uM
Format: cell-based
Design: test concentration 10 uM, cell line HepG2-A16-CD81EGFP
Conditions: human, HepG2-A16-CD81EGFP cells; read-out: INHIBITION
Procedure, shortened: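 Uninfected HepG2-A16-CD81EGFP cells, 3 × 10^3 per well, 1536-well, plated on prespotted compound at 10 μM final, parasite-free screening media added to match infected plates; puromycin 10 μM positive, DMSO 0.5% negative; run in parallel with 48 h PbLuc assay at 37 °C, 5% CO2; viability by CellTiter-Glo luminescence, normalized to controls.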

CC(C)CN1C(=O)COC[C@@H]1[C@H](O)c1ccc(NC(=O)C2CC2)cc1
cytotoxicity at 10 µM: 5.76%

Cc1c(C2SCC(=O)Nc3c2c(O)nn3C2CCCCC2)cnn1C (stereo not given)
cytotoxicity at 10 µM: 0.618%

COc1ccc2c(ccn2CCC(=O)Nc2nc[nH]n2)c1
cytotoxicity at 10 µM: -12.6%

CCc1ccccc1NC(=O)C1CN(C(C)=O)C1
cytotoxicity at 10 µM: 8.49%

Cn1nc(C(=O)N2CC(Oc3nc4c(Cl)cccc4s3)C2)ccc1=O
cytotoxicity at 10 µM: 1.48%

O=C(c1cccnc1)N1CC(S(=O)(=O)c2ccc(Cl)cc2)C1
cytotoxicity at 10 µM: -0.649%

COCC1c2c(cnn2C)CCN1C(=O)c1ccc2c(c1)OCO2 (stereo not given)
cytotoxicity at 10 µM: 3.74%

c1cc(CNCC2Cn3nncc3CO2)ccn1 (stereo not given)
cytotoxicity at 10 µM: 6.62%

CC(=O)N1CC(=O)N(c2cnn(C)c2)CC12CCN(Cc1ccco1)C2 (stereo not given)
cytotoxicity at 10 µM: 2.41%

CC1CCC2(CC1)Nc1ccccc1CO2 (stereo not given)
cytotoxicity at 10 µM: 4.81%

O=C(Cc1ccc2c(c1)OCC2)Nc1nc[nH]n1
cytotoxicity at 10 µM: -2.94%

CN(C)S(=O)(=O)N1CCC2(COCc3cnc(-c4ccccc4)nc32)C1 (stereo not given)
cytotoxicity at 10 µM: -13.6%

CCN(Cc1nonc1C)C(=O)c1cc(C(F)(F)F)nn1C
cytotoxicity at 10 µM: 2.06%

COc1cc(NC(=O)NCC2CCCO2)cc(OC)c1OC (stereo not given)
cytotoxicity at 10 µM: -7.71%

O=S(=O)(c1ccc(N2CCCCC2)c2nonc12)N1CCCCC1
cytotoxicity at 10 µM: 6.74%

O=C1CNc2ncnc(N3CCN(Cc4ccccc4)CC3)c2N1
cytotoxicity at 10 µM: 9.76%

CCn1nc(C)c(NC(=O)c2cc(NC(=O)C3CC3)n(C)n2)c1C
cytotoxicity at 10 µM: -0.916%

Cc1ccc(-c2cc(C(F)(F)F)nc(N3CCOCC3)n2)s1
cytotoxicity at 10 µM: 0.452%

CN1CCc2nc(C3CCCN(S(=O)(=O)c4ccccc4)C3)ncc2C1 (stereo not given)
cytotoxicity at 10 µM: 2.67%

CCOc1ccc(CN2CCOCC2c2[nH]ncc2C)cc1CO (stereo not given)
cytotoxicity at 10 µM: -2.92%

Cn1ccc2cc(CC3COCCN(C(=O)c4cccnc4)C3)ccc21 (stereo not given)
cytotoxicity at 10 µM: 7.24%

CC(C)Nc1nc(O)cc(C(C)n2ncc3ccccc3c2=O)n1 (stereo not given)
cytotoxicity at 10 µM: 2.81%

CC(=O)N1CCC1c1cc(N2CCSCC2)nc(C)n1 (stereo not given)
cytotoxicity at 10 µM: 6.53%

CCc1nc(N2CCOCC2)ncc1C(=O)NC(c1cccs1)C(C)C (stereo not given)
cytotoxicity at 10 µM: 12.3%

Cc1c(C(=O)N[C@@H]2CC[C@@H](N3CCCC3)[C@@H]2O)[nH]c2ccc(F)cc12
cytotoxicity at 10 µM: -1.85%

COc1ccc2[nH]cc(C(=O)N3C[C@@H](O)[C@H](N4CCOCC4)C3)c2c1
cytotoxicity at 10 µM: -9.06%

CNCC(=O)N1CCC(c2cccc(Oc3ccccc3)n2)CC1
cytotoxicity at 10 µM: -11.7%

CNC(=O)Cn1ccc2ccc(NC(=O)C(C)CSC)cc21 (stereo not given)
cytotoxicity at 10 µM: -1.1%

CCN1CCN(c2cncc(Cl)n2)CC1
cytotoxicity at 10 µM: 11.6%

CCN1CCCCC1C(=O)N1CCN(C(=O)OC)CC1 (stereo not given)
cytotoxicity at 10 µM: -4.81%

CC(C(=O)NCC(C)(C)c1ccc2c(c1)OCO2)n1ccnc1 (stereo not given)
cytotoxicity at 10 µM: 6.36%

Cc1cc(C)c(CNc2cnn(CC(O)CN(C)C)c2)c(C)c1 (stereo not given)
cytotoxicity at 10 µM: 15%

CN(Cc1nc2ccccc2[nH]1)C(=O)C(C)(C)n1cc(Cl)cn1
cytotoxicity at 10 µM: 6.16%

Cc1noc(CN(C)c2ccccc2)n1
cytotoxicity at 10 µM: 8.82%

COc1ccccc1OCC(=O)NS(=O)(=O)c1cccnc1
cytotoxicity at 10 µM: -4.69%

O=C(c1coc(-c2ccccc2)n1)N1CCS(=O)(=O)CC1
cytotoxicity at 10 µM: 11.4%

CCNC(=O)NC(=O)C(C)Nc1ccccc1OCCOC (stereo not given)
cytotoxicity at 10 µM: 4%

COc1ccc(C(CO)NC(=O)Nc2cccc(F)c2)cc1 (stereo not given)
cytotoxicity at 10 µM: -4.82%

O=C(CNC(=O)Nc1cccc(Cl)c1SC(F)F)NC1CC1
cytotoxicity at 10 µM: 0.797%

Cc1noc(C)c1CN1CCC(N(C)Cc2noc(C(C)C)n2)C1 (stereo not given)
cytotoxicity at 10 µM: -6.37%

Cc1ncccc1CNCC1CCc2nnc(C(C)C)n2C1 (stereo not given)
cytotoxicity at 10 µM: -6.27%

O=C(CCc1ccc(Cl)s1)N1CCCC(N2CCNC2=O)C1 (stereo not given)
cytotoxicity at 10 µM: 1.09%

CCSc1ccc(C(=O)N2CCCCC2C(=O)NC(C)(C)C)cn1 (stereo not given)
cytotoxicity at 10 µM: -7.69%

COCc1ccccc1C(=O)N1CCn2c(nnc2C(C)C)C1
cytotoxicity at 10 µM: 2.91%

CC(NCc1cnc(C2CCC2)s1)c1cccc(-n2ccnc2)c1 (stereo not given)
cytotoxicity at 10 µM: 4.12%

Cc1nc(C(C)C)sc1C(=O)NCCn1ccnc1
cytotoxicity at 10 µM: 1.28%

Cc1nn(C)c(C)c1CC(=O)NCc1cccnc1OC1CCCC1
cytotoxicity at 10 µM: -0.527%

O=C(NC1(c2nccs2)CCCC1)c1cc(C2CC2)[nH]n1
cytotoxicity at 10 µM: 2%

CC(C)(C)Oc1ccccc1CNC(=O)C1CCCOC1 (stereo not given)
cytotoxicity at 10 µM: 0.997%

CCN(C(=O)NCc1ccc(C)cc1OC)C(C)c1cccnc1 (stereo not given)
cytotoxicity at 10 µM: 6.32%

COc1ccccc1C1(CNCc2ccc(C#N)cc2)CCOCC1
cytotoxicity at 10 µM: 7.62%

O=C1CCCN1c1cccc(CNCc2nc(C3CC3)no2)c1
cytotoxicity at 10 µM: -7.11%

O=C(c1cnccn1)N1CCC(CN2CCOCC2)CC1
cytotoxicity at 10 µM: 4.55%

CC(C)(C)c1nnc(CN2CCC(c3cc4ccccc4[nH]3)CC2)o1
cytotoxicity at 10 µM: 24.3%

Cc1nn(C)c(Oc2cccc(F)c2)c1NC(=O)C1CCCO1 (stereo not given)
cytotoxicity at 10 µM: -7.64%

CN(CC1CC1)C(=O)CN(Cc1cccc(O)c1)C1CCC(O)CC1 (stereo not given)
cytotoxicity at 10 µM: -1.21%

O=C(Nc1cccnc1)N1CCC(n2ccc(C(F)(F)F)n2)CC1
cytotoxicity at 10 µM: -6.08%

Cc1cc(N2CCN(CCO)CC2)nc(-c2ccncc2)n1
cytotoxicity at 10 µM: -1.25%

O=C(c1cnccn1)N1CC[C@H]2C[C@@H](c3ccncn3)O[C@@H]2C1
cytotoxicity at 10 µM: -78.5%

CN1CCCC2(CCN(C(=O)c3ccncc3)C2)C1 (stereo not given)
cytotoxicity at 10 µM: -68.3%

CCCc1cncnc1N1CCC(NCc2ccc(O)cc2)CC1
cytotoxicity at 10 µM: 3.8%

CCc1cnc(NCc2nc(CSC)no2)nc1
cytotoxicity at 10 µM: 7.15%

COc1ccc(C)cc1-n1cnnc1C1CCCN(C)C1 (stereo not given)
cytotoxicity at 10 µM: 6.43%

CCN1CC(CN(C)Cc2nc(-c3cccc(Cl)c3)oc2C)CC1=O (stereo not given)
cytotoxicity at 10 µM: 6.9%

CCc1oc(C(=O)NC(C)Cc2cnccn2)cc1CN1CCCC1 (stereo not given)
cytotoxicity at 10 µM: -5.28%

CCN(Cc1noc(C2CCC2)n1)C(=O)c1cn2ccsc2n1
cytotoxicity at 10 µM: 5.44%

Cc1nnc(SCC(=O)N2CCc3[nH]nc(C4CCC4)c3C2)o1
cytotoxicity at 10 µM: -7.09%

Cc1nn(C)c2ncnc(N3CCC(O)(CN4CCCC4)CC3)c12
cytotoxicity at 10 µM: 2.68%

Cc1cc(CNc2cncc(C(=O)N(C)C)n2)c2[nH]c(C)c(C)c2c1
cytotoxicity at 10 µM: -12.2%

CC(C)n1cc(C(=O)N2CCC(n3cc(C(C)(C)C)nn3)CC2)cn1
cytotoxicity at 10 µM: 1.19%

COc1ccc(/C=C/CN2CCC3(CC2)CN(C)C(=O)O3)cc1
cytotoxicity at 10 µM: -2.11%

Cc1cc(CN(C)C(=O)C(c2ccccc2F)N(C)C)ccn1 (stereo not given)
cytotoxicity at 10 µM: 2.78%

CCC(CC)C(=O)N1CCC2(CC1)c1ccccc1[C@@H](OC)[C@@H]2O
cytotoxicity at 10 µM: 6.75%

O=C(c1nc(=O)[nH]c2ccccc12)N1CCCC(CC2CC2)(C(=O)O)C1 (stereo not given)
cytotoxicity at 10 µM: 6.56%

COCC(NC(=O)c1cc(NC(C)=O)ccc1Cl)c1ccnn1C (stereo not given)
cytotoxicity at 10 µM: -2.22%

CCOc1ccc(C(=O)CCC(=O)N(C)Cc2snnc2C)cc1C
cytotoxicity at 10 µM: -2.29%

CC(Cn1cccn1)n1cnc2cccc(F)c2c1=O (stereo not given)
cytotoxicity at 10 µM: -0.288%

CC(C)=CCN1Cc2nnc(C3CCOCC3)n2C(Cc2c[nH]cn2)C1 (stereo not given)
cytotoxicity at 10 µM: -9.36%

CCC[C@H]1CN(C(=O)c2cc(-c3cccs3)n(C)n2)C[C@@H]1N
cytotoxicity at 10 µM: -1.02%

CCn1nc(CC(C)C)cc1C(=O)N1C[C@H](O)[C@@H](N2CCCCC2)C1
cytotoxicity at 10 µM: 20.7%

c1cn(Cc2nnc(C3CCN(C4CCOCC4)CC3)n2C2CC2)cn1
cytotoxicity at 10 µM: 0.442%

Cc1cc(C(=O)N2CCCC(c3cc(C(F)(F)F)[nH]n3)C2)[nH]n1 (stereo not given)
cytotoxicity at 10 µM: -6.79%

CC(C)n1ncc2cc(NC(=O)N3CCC(CO)CC3)cnc21
cytotoxicity at 10 µM: -14.5%

CC(C)c1nc(CN2CCCC2Cn2cncn2)no1 (stereo not given)
cytotoxicity at 10 µM: -7.3%

COc1ccc(OC2CCN(C(=O)c3ccc(C)[nH]c3=O)CC2)cc1
cytotoxicity at 10 µM: -3.22%

NC(=O)CN1CCCN(C(=O)CCOc2ccccc2Cl)CC1
cytotoxicity at 10 µM: -6.73%

CCCc1noc(CCC(=O)N2CCCC2c2cccs2)n1 (stereo not given)
cytotoxicity at 10 µM: -14.4%

COc1ccc(C)cc1CN(C)CC(=O)NC1(C)CCS(=O)(=O)C1 (stereo not given)
cytotoxicity at 10 µM: 1.28%

COc1ccc(-c2noc(CN3CCCC3Cn3cccn3)n2)cc1 (stereo not given)
cytotoxicity at 10 µM: 2.88%

COCc1nc(C(=O)N2CCCC2c2ccncc2)cs1 (stereo not given)
cytotoxicity at 10 µM: -11.4%

O=C(NCC1CCOC1)N1CCN(Cc2ccc3c(c2)CCO3)CC1 (stereo not given)
cytotoxicity at 10 µM: -4.2%

O=C(C1COCCO1)N1CCN(Cc2ccc3c(c2)CCO3)CC1 (stereo not given)
cytotoxicity at 10 µM: -5.99%

CN1CCCCC1c1cncc(Cl)n1 (stereo not given)
cytotoxicity at 10 µM: 0.995%

O=S(=O)(NCC1OCCc2cn(CC3CCOCC3)nc21)C1CC1 (stereo not given)
cytotoxicity at 10 µM: 11.2%

Cc1ccc(Nc2ncnc3c2CCN(CC2CCOC2)CC3)cc1 (stereo not given)
cytotoxicity at 10 µM: 5.32%

Cc1cnc(N2C[C@H]3CCN(CC4CC4)C[C@@H]3C2)nc1
cytotoxicity at 10 µM: 7.55%

O=C(O)c1cc2c(nc1NCC1CC1)CCN(C1CCOC1)CC2 (stereo not given)
cytotoxicity at 10 µM: 7.83%

c1ccc(COC[C@H]2CC[C@H]3[C@H](CCN3Cc3cccnc3)O2)nc1
cytotoxicity at 10 µM: -80.2%

O=C1NCC[C@]12CN(CC1CCOCC1)C[C@H]2c1ccccc1
cytotoxicity at 10 µM: 6.59%

CCc1nc(-c2ccnc(N3CCNCC3)n2)no1
cytotoxicity at 10 µM: 11.9%

Cc1noc(C)c1CN1CC[C@H]2OCC[C@@]2(C(=O)N(C)C)C1
cytotoxicity at 10 µM: -76.5%

CNC(=O)C1Cn2ccnc2C2(CCN(Cc3cccc(C)n3)CC2)O1 (stereo not given)
cytotoxicity at 10 µM: 7.67%

CC(C)C(=O)N1CCC2(CN(CC3CCCC3)C2)C1
cytotoxicity at 10 µM: 3.86%

COCCNC(=O)C1CN(Cc2nccs2)Cc2ccnn2C1 (stereo not given)
cytotoxicity at 10 µM: -72.7%

N#Cc1cccc(CN2CC[C@@H]3[C@@H]2CC(=O)N3Cc2ccncc2)c1
cytotoxicity at 10 µM: -73.7%

O=C(c1cccnc1)N1CCCC2(COCCN(c3ccccc3)C2)C1 (stereo not given)
cytotoxicity at 10 µM: 2.17%

CCS(=O)(=O)N1CCCC2(COCCN(c3nnc(C)o3)C2)C1 (stereo not given)
cytotoxicity at 10 µM: 8.88%

O=C(COC1CCCC1)N1C[C@@H]2CN(Cc3ccoc3)CCO[C@@H]2C1
cytotoxicity at 10 µM: 4.65%

CCCS(=O)(=O)N1CCN(CCOC)c2nc(C)ccc2C1
cytotoxicity at 10 µM: 8.07%

COc1ccccc1CC(=O)N1C[C@@H]2CC[C@H]1CN(Cc1cscn1)C2
cytotoxicity at 10 µM: -1.87%

Reference: ChEMBL document CHEMBL4513216, “Probing the Open Global Health Chemical Diversity Library for Multistage-Active Starting Points for Next-Generation Antimalarials” (ACS Infect Dis, 2020)
